Test results from ChEMBL document CHEMBL1123080, “Synthesis and antiviral activity of the carbocyclic analogues of (E)-5-(2-halovinyl)-2'-deoxyuridines and (E)-5-(2-halovinyl)-2'-deoxycytidines” (1985).
Values after ≈ are worked out from the molar mass of the structure shown.

Test system: Vaccinia virus
Test: Minimum inhibitory concentration (MIC) required to reduce vaccinia virus induced cytopathogenicity in primary rabbit kidney cell cultures
Format: functional
Conditions: Orthopoxvirus vaccinia
Procedure, shortened: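 Primary rabbit kidney cell cultures were infected with virus and treated with compound. The MIC is the concentration that reduces virus-induced cytopathogenicity by 50%. Cytotoxicity was scored as microscopically visible alteration of normal cell morphology, with 400 μg/mL the highest concentration tested.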

Row | Compound | MIC50
1 | O=c1[nH]c(=O)n(C2CC(O)C(CO)C2)cc1/C=C/I (configuration not stated) | 300 µg/mL (≈ 793 µM)
2 | Nc1nc(=O)n(C2CC(O)C(CO)C2)cc1/C=C/Br (configuration not stated) | > 200 µg/mL
3 | O=c1[nH]c(=O)n([C@H]2C[C@H](O)[C@@H](CO)O2)cc1/C=C/I | 7 µg/mL (≈ 18.4 µM)
4 | O=c1[nH]c(=O)n([C@@H]2C[C@H](CO)[C@@H](O)C2)cc1I | 20 µg/mL (≈ 56.8 µM)
5 | NC1NC(=O)N([C@H]2C[C@H](O)[C@@H](CO)O2)C=C1/C=C/Br (some centres not stated) | 200 µg/mL (≈ 598 µM)
6 | O=c1[nH]c(=O)n([C@H]2C[C@@H](CO)[C@H](O)C2)cc1/C=C/Br | 300 µg/mL (≈ 906 µM)
7 | O=c1[nH]c(=O)n([C@H]2C[C@H](O)[C@@H](CO)O2)cc1I [IDOXURIDINE] | 0.2 µg/mL (≈ 0.565 µM)
